Bioassay records: PubChem, several laboratories
Shown are actives, neighbours in structure and some others; about 2.1% of the full set was active somewhere.
IEC-6 cytotox: cytotoxicity in IEC-6 intestinal epithelial cells, primary screen, cytotoxicity control for KLF5 inhibitor project, cell-based, luminescence; IEC-6 cytotoxicity, luminescence viability; inhibition, % at 5 µM; actives 0.78% (n = 290,000); in the data active means inhibition above about 22%;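 further: 0% = plate median of test compound wells and 100% = cytotoxic reference compound wells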
MT stabilizer: microtubule stabilizers in HeLa cells, primary screen, imaging, high-content imaging; actives 0.83% (n = 200,000); HeLa tubulin immunostaining HCS, 24 h; share of cells brighter than vehicle mean+2SD; % tubulin-high responders, % at 10 µM; AID 2205, 2009;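 active means plate Z-score above 3 for both tubulin-high and condensed-nucleus cell shares, with cell loss under 80%, at 10 µM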;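 further: anti alpha tubulin signal scored within the nucleus-defined area of each cell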
Ba/F3 V617F tox: reduced viability of JAK2V617F-dependent Ba/F3 cells, primary screen, JAK2V617F inhibitor project, cell-based, Ba/F3 EpoR-JAK2V617F, luminescence | ATP luminescence | inhibition, % at 5.6 µM | actives 1.1% (n = 220,000) | AID 1446, 2008;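 active means inhibition above the campaign mean plus 3 SD over all tested compounds, cut at about 24% in these data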;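 further: cytokine-independent growth of Ba/F3 cells driven by EpoR plus mutant JAK2; 0% = DMSO-treated cells and 100% = JAK inhibitor I control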
BaF3 parental: parental Ba/F3 cell viability inhibition, counter-screen for JAK2V617F inhibitor project, murine pro-B, CellTiter-Glo luminescence; AID 1486, 2009; actives 1.1% (n = 220,000); CellTiter-Glo ATP luminescence; inhibition, % at 5.6 µM;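 active means inhibition above a per-campaign cutoff, the mean inhibition of all tested compounds plus 3 SD, cut at about 27% in these data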;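 further: 0% = DMSO wells and 100% = JAK Inhibitor I control wells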
KLF5 inh: KLF5 expression inhibitors, primary screen, DLD-1 cells, luminescence. inhibition, % at 5 µM. actives 0.23% (n = 290,000). DLD-1 KLF5 promoter-luciferase reporter;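 active means inhibition above a per-plate limit of that plate's mean compound inhibition plus 3 SD, cut at about 60% in these data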;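 further: 0% = DMSO wells and 100% = LY294002 at 200 µM; higher means less KLF5 promoter-driven luciferase light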
bCat nuc transl: modulators of beta-catenin nuclear translocation, primary screen, imaging, HeLa cells, immunofluorescence, high-content | nuclear translocation activity, % at 5 µM | actives 0.3% (n = 190,000);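 active means nuclear translocation activity above 50% at 5 µM, with a well cell count of 50 or more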;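 further: per-cell ratio of nuclear to cytoplasmic median beta-catenin stain intensity; plate controls were DMSO negative control for no effect and GSK-3 inhibitor IX positive control for full effect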
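Test system: HeLa cells, endogenous beta-catenin; Compound: single 5 µM dose plus 0.02–20 µM confirmation series; Times: compound exposure 24 h at 37°C; Signal: fluorescence imaging of beta-catenin antibody stain plus DAPI; Read-out: % activation, nuclear-to-cytoplasmic median beta-catenin signal ratio per cell.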
* hit, by the source's call; · = no result given.

SMILES	IEC-6 cytotox	MT stabilizer	Ba/F3 V617F tox	BaF3 parental	KLF5 inh	bCat nuc transl
O=C(NC(=S)Nc1cccc(Cl)c1N1CCCCC1)c1ccco1	7	39*	6	6	-3	4
COc1cc(C2OCC3C(c4ccc(OC5OC(CO)C(O)C(O)C5O)c(OC)c4)OCC23)ccc1O (centres undefined)	-4	4	-3	-4	-16	-1
Cc1cc(C)cc(Nc2nc(-c3ccc(S(=O)(=O)N4CCCC4)cc3)cs2)c1	-4	19*	-4	0	-1	0
COc1cccc(CSc2nc3ccccc3cc2C=O)c1	7	14	50*	36*	31	2
COc1ccc(Nc2nc(C)nc3sc4c(c23)CCC4)cc1O	0	21*	-4	-1	-18	2
Cc1ccc(-n2c(SCC(=O)Nc3ccc(N4CCOCC4)cc3)nc3ccccc3c2=O)cc1	-4	6	0	5	-11	2
CCN1CC(CN(C)Cc2nc(-c3cccs3)no2)CC1=O (centres undefined)	2	2	4	7	-21	0
COc1ccccc1CNC(=O)CCCNC(=O)c1ccc(Cl)cc1	1	·	·	·	-13	·
CCn1ncc(/C=N/NC(=O)c2ccc3c(c2)OCO3)c1C	-7	36*	-1	3	-26	6
O=C(N/N=C/c1ccccc1)c1ccco1	3	·	-1	1	-109	0
COc1cc(C(=O)Nc2ccc3c(c2)CCN3C(C)=O)cc(OC)c1OC	40*	22*	78*	79*	28	0
COc1cc2[nH]c(=S)nc(NCc3ccccc3)c2cc1OC	14	·	·	·	-33	·
Cc1ccc(CNCC(O)(c2ccccc2)c2ccccc2)cc1	3	·	·	·	-11	·
CC(=O)Nc1ccc(NC(=O)COc2ccc(S(=O)(=O)N3CCCC3)cc2)cc1	-3	·	·	·	4	·
O=C1CC(c2cc(F)ccc2F)c2cc3c(cc2N1)CCC3 (centres undefined)	17	14*	3	2	-21	-1
COc1ccc(/C=N/NC(=O)c2ccccc2Cl)cc1CSc1nc2ccccc2s1	16	17	-2	3	26	332*
O=[N+]([O-])c1ccc(C[n+]2cccc3c4ccccc4ccc32)cc1	-11	2	90*	74*	-22	1
CCN(CC)CCSc1nnc2c3cc(C)ccc3n(Cc3ccccc3)c2n1	2	·	25*	33*	-31	1
COc1ccc(-n2c(-c3ccc(Cl)cc3)c[n+]3c2CCCCC3)cc1	14	·	72*	66*	-48	0
CC(C)N1C(=O)S/C(=C/c2ccc3c(c2)n(C)c(=O)n3C)C1=O	2	1	4	3	-38	2
CN1CCN(S(=O)(=O)c2ccc(N3CCN(S(=O)(=O)/C=C/c4ccccc4)CC3)nc2)CC1	-1	3	1	47*	3	-3
Cc1ccc(-c2nc(CN(C)Cc3ccc4nccnc4c3)c(C)o2)s1	0	5	-2	6	-24	-2
CCN(CC(=O)Nc1ccccc1OC)CC(=O)Nc1ccccc1-c1ccccc1	24*	20*	2	2	17	-2
COc1ccc(-c2c[n+]3c(n2-c2ccccc2)SCC3)cc1OC	3	7	46*	77*	6	-3
COc1ccc(CCNc2ncnc3c2oc2ccccc23)cc1OC	18	1	51*	62*	1	-1
SMILES	IEC-6 cytotox	MT stabilizer	Ba/F3 V617F tox	BaF3 parental	KLF5 inh	bCat nuc transl
Cc1cc(-c2ccc(C)c(S(=O)(=O)NCCC(C)N3CCCCCC3)c2)on1 (centres undefined)	-2	·	·	·	-10	·
Fc1ccc(-c2nc3ccccc3[nH]2)cc1	4	1	2	63*	-117	1
Cc1ccc2c(c1)N(C)/C(=C/c1cccc[n+]1C)S2	19	·	·	·	16	·
CCn1ncc(NC(=S)Nc2ccc3c(c2)OCO3)c1C(N)=O	-1	2	1	14	-22	-4
Cc1ccc(C(=O)C2CCN(C(=S)NCCCOC(C)C)CC2)cc1	-11	·	·	·	-28	·
O=C(Nc1ccnn1C1CCN(Cc2cc(Cl)ccc2O)CC1)C1CC1	-5	·	·	·	-20	·
N=c1c2c(n(Cc3ccc(F)cc3)c3c1CCC3)CCCC2	-1	2	55*	57*	13	3
COc1ccc(CNc2cc(C)nc3ncnn23)c(OC)c1	-2	4	6	31*	-13	·
COc1ccc(C(=O)/C(C#N)=N/Nc2ccccc2[N+](=O)[O-])cc1	4	11	-1	2	-6	59*
CC(C(=O)N1CCc2ccccc21)N1CCc2ccccc2C1 (centres undefined)	4	2	9	41*	-33	2
Cc1ccc(NC(=S)NNC(=S)Nc2ccc(C)cc2C)cc1	6	9.8*	82*	30*	-22	52*
CN(C)CCN(C(=O)/C=C/c1cccs1)c1nc2c(F)cc(F)cc2s1	-2	21*	2	7	14	·
COc1ccc2nc(NC(=O)Nc3cccc4ccccc34)sc2c1	0	3	-1	4	-14	0
Cn1c(CNC(=O)c2ccc(F)cc2)nc2ccccc21	-4	2	-3	0	1	-1
CCN(C(=O)c1ccc(C(C)(C)C)cc1)c1nnc(Cn2nnc3ccccc32)s1	9	8	27*	55*	-28	-2
CCOC(=O)c1c(C)[nH]c(C(=O)OC(C)C(=O)Nc2ccccc2OC)c1C (centres undefined)	10	·	·	·	2	·
O=C(c1ccc2c(c1)OCO2)N1CCN(S(=O)(=O)N2CCCCC2)CC1	-5	·	·	·	-2	·
O=C(/C=C/c1ccccc1)Nc1cccnc1	-1	·	·	·	-88	·
COc1ccccc1S(=O)(=O)Cc1ccc(C(=O)N2CCN(c3cccc(Cl)c3)CC2)o1	18	48*	1	9	20	44
COc1ccccc1NC(=O)c1nc[nH]c1C(=O)Nc1ccccc1OC	2	31*	1	8	-23	6
CCOC(=O)c1c(-c2ccccc2)csc1NC(=O)c1cc(S(=O)(=O)N2CCOCC2)ccc1C	-15	4	1	4	-3	1
Cn1cc(CN2CCN(c3ccc(Cl)cn3)CC2)c(-c2ccccc2F)n1	-2	4	-1	-1	-24	0
Cc1ccc(Cl)cc1N1CCN(C(=O)C2CCN(c3nnc(-n4cccc4)s3)CC2)CC1	-3	3	0	5	3	4
Cn1c(-c2ccc3ccccc3n2)[n+](C)c2ccccc21	4	·	89*	63*	8	0
